pKi: −log10 of the molar value. Activity calls are given as the source filed them. The calls are words filed in the database; no cut-off is given here.
Legend:
[1] = biological target: T1, 5-hydroxytryptamine receptor 1A (Rattus norvegicus, UniProt P19327); assay: Displacement of [3H]8-OH-DPAT from rat cerebral cortex 5-HT1A receptor after 30 mins by liquid scintillation counting; type: tissue-based
T1 sequence (P19327 whole entry): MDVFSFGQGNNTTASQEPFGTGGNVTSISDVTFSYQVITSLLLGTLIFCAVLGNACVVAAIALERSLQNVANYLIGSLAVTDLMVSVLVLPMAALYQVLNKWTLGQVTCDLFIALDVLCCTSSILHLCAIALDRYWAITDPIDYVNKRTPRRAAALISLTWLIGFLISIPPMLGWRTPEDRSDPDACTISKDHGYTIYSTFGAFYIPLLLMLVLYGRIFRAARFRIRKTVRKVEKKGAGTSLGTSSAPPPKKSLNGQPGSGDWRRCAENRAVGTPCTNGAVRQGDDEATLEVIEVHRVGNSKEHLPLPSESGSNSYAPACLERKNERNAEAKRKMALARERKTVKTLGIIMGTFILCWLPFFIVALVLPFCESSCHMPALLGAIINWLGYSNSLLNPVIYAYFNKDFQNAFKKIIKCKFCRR
How it was run: (§1)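 Competition binding on rat cerebral cortex homogenates. 5-HT1A was labelled with [3H]-8-hydroxy-2-(di-n-propylamino)tetralin and 5-HT2A with [3H]ketanserine. The method followed a previously reported procedure. Ki values are reported as mean ± SEM.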

[2] = biological target: 5-hydroxytryptamine receptor 2A (Rattus norvegicus, UniProt P14842); assay: Displacement of [3H]-ketanserin from rat cerebral cortex 5-HT2A receptor after 30 mins by liquid scintillation counting; type: tissue-based; how it was run: as §1
Sequence of 5-hydroxytryptamine receptor 2A (P14842 whole entry): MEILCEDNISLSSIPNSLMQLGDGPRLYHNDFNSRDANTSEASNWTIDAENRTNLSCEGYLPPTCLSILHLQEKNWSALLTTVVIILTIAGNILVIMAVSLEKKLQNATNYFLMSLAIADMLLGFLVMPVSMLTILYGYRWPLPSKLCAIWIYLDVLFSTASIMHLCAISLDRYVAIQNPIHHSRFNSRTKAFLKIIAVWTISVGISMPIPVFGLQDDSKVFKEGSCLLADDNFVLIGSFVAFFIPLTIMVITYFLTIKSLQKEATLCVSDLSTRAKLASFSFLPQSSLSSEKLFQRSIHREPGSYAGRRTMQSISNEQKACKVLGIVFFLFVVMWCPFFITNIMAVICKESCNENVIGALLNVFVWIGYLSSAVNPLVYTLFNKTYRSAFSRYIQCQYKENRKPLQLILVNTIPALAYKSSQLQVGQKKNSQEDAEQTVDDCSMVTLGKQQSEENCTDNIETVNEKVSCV

Mus musculus [3] = assay: Antidepressant activity in Kunming mouse assessed as decrease in immobility time at 40 mg/kg, po by tail suspension test; type: functional, organism-based; set-up: dose 40 mg/kg
Mus musculus [4] = assay: Antidepressant activity in Kunming mouse assessed as decrease in immobility time at 40 mg/kg, po by forced swimming test; type: functional, organism-based; set-up: dose 40 mg/kg
Mus musculus [5] = assay: Toxicity in Kunming mouse assessed as locomotor activity at 10 mg/kg, po measured for 10 mins (reference value: 1165 +/- 263 cm); type: organism-based; set-up: dose 10 mg/kg, route oral; details: in vivo
How it was run: (§2)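 Mice were given test compound orally, with a vehicle-treated group as control. Locomotor activity was recorded for 10 min and reported as distance travelled (cm). Values are mean ± SEM, n = 10 per group. The test was used to rule out false positives in the swim and tail-suspension tests.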

Mus musculus [6] = assay: Toxicity in Kunming mouse assessed as locomotor activity at 40 mg/kg, po measured for 10 mins (reference value: 1165 +/- 263 cm); type: organism-based; set-up: dose 40 mg/kg, route oral; details: in vivo; how it was run: as §2
Mus musculus [7] = assay: Toxicity in Kunming mouse assessed as locomotor activity at 100 mg/kg, po measured for 10 mins (reference value: 1165 +/- 263 cm); type: organism-based; set-up: dose 100 mg/kg, route oral; details: in vivo; how it was run: as §2
Mus musculus [8] = assay: Antidepressant activity in po dosed Kunming mouse assessed as decrease in immobility time by forced swimming test; type: functional

Row | SMILES | pKi [1] | pKi [2] | antidepressant activity (active/inactive) (Mus musculus [3]) | Decrease in immobility time (Mus musculus [4]) | Activity (Mus musculus [5]) [cm] | Activity (Mus musculus [6]) [cm] | Activity (Mus musculus [7]) [cm] | ED50 (Mus musculus [8]) [mg/kg]
1 | c1ccc2c(c1)OCC(COCCCN1CCC(c3nc4ccccc4s3)CC1)O2 (stereo not given) | 7.04 | 7.55 | – | – | – | – | – | –
2 | c1ccc(C2Oc3ccccc3OC2COCCCN2CCC(c3nc4ccccc4o3)CC2)cc1 (stereo not given) | 7.29 | 8.39 | Active | Active | – | – | – | –
3 | O=C(NCCN1CCC(c2nc3ccccc3o2)CC1)C1COc2ccccc2O1 (stereo not given) | 7.12 | 7.06 | – | – | – | – | – | –
4 | c1ccc(C2Oc3ccccc3OC2COCCCCN2CCC(c3nc4ccccc4s3)CC2)cc1 (stereo not given) | 7.51 | 7.62 | Active | Active | – | – | – | –
5 | c1ccc(C2Oc3ccccc3OC2COCCCN2CCC(c3nc4ccccc4s3)CC2)cc1 (stereo not given) | 6.87 | 7.72 | Active | Active | – | – | – | –
6 | CC1Oc2ccccc2OC1COCCCN1CCC(c2nc3ccccc3s2)CC1 (stereo not given) | 6.99 | 6.88 | – | – | – | – | – | –
7 | O=C(NCCN1CCC(c2nc3ccccc3s2)CC1)C1COc2ccccc2O1 (stereo not given) | 7.03 | 6.95 | – | – | – | – | – | –
8 | c1ccc(C2Oc3ccccc3OC2COCCCCCN2CCC(c3nc4ccccc4o3)CC2)cc1 (stereo not given) | 6.97 | 9.13 | – | – | – | – | – | –
9 | CC1Oc2ccccc2OC1COCCCN1CCC(c2nc3ccccc3o2)CC1 (stereo not given) | 6.82 | 8.09 | – | – | – | – | – | –
10 | O=C(NCCCN1CCC(c2nc3ccccc3o2)CC1)C1COc2ccccc2O1 (stereo not given) | 7.08 | 7.06 | Active | Active | – | – | – | –
11 | c1ccc(C2Oc3ccccc3OC2COCCCCCN2CCC(c3nc4ccccc4s3)CC2)cc1 (stereo not given) | 6.88 | 6.83 | – | – | – | – | – | –
12 | O=C(NCCCN1CCC(c2nc3ccccc3s2)CC1)C1COc2ccccc2O1 (stereo not given) | 7.07 | 7.05 | Active | Active | – | – | – | –
13 | CN(C)CCCN1c2ccccc2CCc2ccccc21 [IMIPRAMINE] | – | – | – | – | 1248 | – | – | –
14 | c1ccc(C2Oc3ccccc3OC2COCCCCN2CCC(c3nc4ccccc4o3)CC2)cc1 (stereo not given) | 7.77 | 9.15 | Active | Active | 1180 | 1114 | 1150 | 39
15 | c1ccc2c(c1)OCC(COCCCN1CCC(c3nc4ccccc4o3)CC1)O2 (stereo not given) | 6.92 | 7.52 | – | – | – | – | – | –

From ChEMBL document CHEMBL3232997, “Synthesis and biological evaluation of a series of benzoxazole/benzothiazole-containing 2,3-dihydrobenzo[b][1,4]dioxine derivatives as potential antidepressants” (Bioorg Med Chem Lett, 2014)
